Activity calls are given as the source filed them.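 How the source made its calls, unless noted: active means compounds giving at least 50% inhibition in the cell-based MKP-3 phosphatase rescue imaging test; inactive means the rest.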
Tests used:
[1] = inhibitors of TNFa-induced NFkB p65 translocation, primary screen, imaging, HUVEC, MLSMR starter and 10KST1 sets (AID 438;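 active means inhibition above 20% together with a positive visual image hit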;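 further: compound added about 3h40 before a 20 min TNFalpha stimulation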;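 on inhibition: signal is the nuclear over cytoplasmic p65 intensity ratio per well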); conditions: HUVEC TNFa-induced p65 nuclear translocation; cell count: measured here: nuclei count (cytotoxicity indicator), at 2.08 µM; inhibition: at 2 µM, stronger effect = higher value, 0% TNFa-plus-vehicle, 100% no-TNFa wells
[2] = endothelial E-selectin expression blockers – imaging, HUVEC, immunofluorescence, MLSMR starter and 10KST1 sets, primary screen (AID 487;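 active means visually confirmed hit in the image check and inhibition above 20%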;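 on inhibition: signal is fraction of cell area covered by stained E-selectin grains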;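 on nuclei count: 100% = median nuclei count of all wells on the same plate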); conditions: HUVEC TNFalpha-induced E-selectin immunofluorescence imaging, at 2 µM; inhibition: stronger effect = higher value; nuclei count: measured here: cell number, toxicity
[3] = Primary imaging screen for DUSP6 inhibitors that restore phospho-Erk in transfected HeLa cells, chemical complementation (AID 609); conditions: HeLa MKP-3 transfected, phospho-Erk imaging KS statistic, at 10 µM, cells stimulated with TPA for 15 min;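 on inhibition: phospho-Erk level distribution per well compared with pooled transfected vehicle control wells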
[4] = target: Dual specificity protein phosphatase 6 (Homo sapiens) (UniProt Q16828); assay: as above; conditions: HeLa MKP-3 transfected, phospho-Erk imaging KS statistic; at 10 µM; stronger effect = higher value; cells stimulated with TPA for 15 min
[5] = target: Voltage-gated potassium channel subunit beta-2 (Rattus norvegicus) (UniProt P62483); assay: inhibitors of rat Kvbeta2 reductase activity – biochemical, NADPH fluorescence, primary screen (AID 622;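 active means fluorescence slope higher than the sample average by over 3 SD, cut at about -0.22 in these data, passing the limit was not always enough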;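 further: slope of raw intensity against log time taken from 70 to 1610 s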); conditions: recombinant KvBeta, 4-cyanobenzaldehyde reduction, at 10 µM, stronger effect = higher value
[6] = target: Voltage-gated potassium channel subunit beta-2 (Rattus norvegicus) (UniProt P62483); assay: enhancers of rat Kvbeta2 NADPH turnover – biochemical, NADPH fluorescence, primary screen (AID 623;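 active means NADPH fluorescence slope more negative than the mean of all samples by about 3 SD, 99.7% confidence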;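 further: fluorescence intensity change per second fitted from 20 to 320 s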); conditions: Recombinant KvBeta, NADPH fluorescence decrease slope, 10 min; at 10 µM; stronger effect = lower value
[7] = target: Alpha-2C adrenergic receptor (Homo sapiens) (UniProt P18825); assay: compounds altering alpha2C-coupled GIRK flux – cell-based, HEK293 alpha2C/GIRK1/2, thallium flux, primary screen (AID 624;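 active means fluorescence slope after compound addition differing from the mean of all screened samples at 99.7% confidence, in either direction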;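 further: slope of fluorescence ratio to pre-addition baseline per second over 15 to 24 s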); conditions: thallium flux BTC fluorescence, at 10 µM, actives lie on both sides
[8] = inhibitors of larval lipid processing in zebrafish, primary screen, whole organism, PED6 fluorescence, gall bladder and intestine (AID 686;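 active means a full or partial loss of lipid-probe fluorescence in the fish gall bladder, intestine or both, judged by eye; inactive means no fluorescence loss, or compound toxic to the fish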;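 further: larvae 5 to 7 days old with five fish per well; signal comes from phospholipase A2 cleavage of quenched PED6 carried via bile; overnight exposure to compound and PED6 before scoring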); conditions: Zebrafish larvae PED6 lipid processing, fluorescence scoring; screened at 20 µM (by protocol)
How it was run: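 System: live zebrafish larvae aged 5-7 days, whole organism; measure: graded gall bladder and intestinal fluorescence inhibition per well; incubation: overnight exposure; reagent: ingested quenched lipid PED6 at 100 nM; signal: By-eye fluorescence microscopy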

[9] = loss of swimming-algae plug formation – whole organism, Chlamydomonas reinhardtii, WT vs cilia-less mutant, absorbance, 96-well, primary screen (AID 463189;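 active means inhibition at or above 50% relative to wild type and mutant plate controls; inactive means inhibition below 50%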;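 further: 0% = wild type cc124 cells in DMSO and 100% = ciliumless bld1 mutant cells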); conditions: Chlamydomonas reinhardtii gravitaxis, OD600 absorbance, 2 days; at 10 µM; stronger effect = higher value
[10] = measured here: cell density z-score
[11] = measured here: nuclear c-Myc green intensity z-score
[12] = measured here: nuclear pErk red intensity z-score, stronger effect = higher value

Chain of Alpha-2C adrenergic receptor (Homo sapiens) (P18825 whole entry, looked up): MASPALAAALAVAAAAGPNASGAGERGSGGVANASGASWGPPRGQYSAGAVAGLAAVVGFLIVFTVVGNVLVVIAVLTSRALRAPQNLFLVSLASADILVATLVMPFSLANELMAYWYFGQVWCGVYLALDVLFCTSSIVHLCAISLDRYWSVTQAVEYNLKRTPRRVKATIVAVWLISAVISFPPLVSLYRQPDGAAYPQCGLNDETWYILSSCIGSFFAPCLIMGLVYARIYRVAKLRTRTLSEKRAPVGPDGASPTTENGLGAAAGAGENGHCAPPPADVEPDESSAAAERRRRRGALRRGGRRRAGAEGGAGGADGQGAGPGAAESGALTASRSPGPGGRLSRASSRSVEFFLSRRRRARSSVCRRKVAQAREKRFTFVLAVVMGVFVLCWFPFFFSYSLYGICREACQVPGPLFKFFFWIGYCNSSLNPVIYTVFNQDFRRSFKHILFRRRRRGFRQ
Chain of Dual specificity protein phosphatase 6 (Homo sapiens) (Q16828 whole entry, looked up): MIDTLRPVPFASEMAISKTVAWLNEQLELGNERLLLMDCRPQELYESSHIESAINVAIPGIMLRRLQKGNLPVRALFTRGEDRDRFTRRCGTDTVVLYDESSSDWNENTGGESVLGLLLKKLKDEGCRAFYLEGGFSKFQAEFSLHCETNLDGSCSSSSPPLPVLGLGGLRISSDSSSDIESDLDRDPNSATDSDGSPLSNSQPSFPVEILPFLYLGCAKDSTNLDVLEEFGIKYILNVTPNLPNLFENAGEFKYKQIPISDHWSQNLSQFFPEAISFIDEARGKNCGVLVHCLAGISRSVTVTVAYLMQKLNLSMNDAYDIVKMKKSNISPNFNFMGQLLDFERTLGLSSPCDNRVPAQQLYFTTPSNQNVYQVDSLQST
Chain of Voltage-gated potassium channel subunit beta-2 (Rattus norvegicus) (P62483 whole entry, looked up): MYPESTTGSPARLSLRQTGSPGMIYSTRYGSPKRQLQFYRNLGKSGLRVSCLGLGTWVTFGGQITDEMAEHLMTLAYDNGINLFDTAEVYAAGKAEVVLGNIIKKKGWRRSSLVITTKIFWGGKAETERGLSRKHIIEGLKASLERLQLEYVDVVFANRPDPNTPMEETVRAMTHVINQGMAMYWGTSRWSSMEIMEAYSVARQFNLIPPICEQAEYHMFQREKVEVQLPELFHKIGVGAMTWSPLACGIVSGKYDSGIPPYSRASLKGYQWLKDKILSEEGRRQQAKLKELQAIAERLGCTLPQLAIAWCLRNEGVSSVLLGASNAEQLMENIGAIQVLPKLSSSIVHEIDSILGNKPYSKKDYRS

Row | SMILES | cell count [1] | inhibition [1] | inhibition [2] | nuclei count [2] | z-score [3, 10] | z-score [3, 11] | z-score [3, 12] | inhibition [4] | fluorescence slope [5] | NADPH fluorescence slope [6] | slope [7] | outcome [8] | inhibition [9]
1 | CCCc1[nH]nc2c1C(c1cccc(OC)c1)C(C#N)=C(N)O2 (stereo not drawn) | 653 | -18% (inactive) | 32.3% (inactive) | 178% | -0.436 | -0.724 | 0.801 | 1.04% (inactive) | -0.401 (inactive) | -5.6e-05 (inactive) | 0.00438 (inactive) | inactive | 11.7% (inactive)
2 | CCCCCCn1cc(C(=O)O)c(=O)c2ccccc21 | 426 | -5.3% (inactive) | -95% (inactive) | 158% | -1.56 | 1.61 | 1.42 | -7.28% (inactive) | -0.402 (inactive) | -1.4e-06 (inactive) | 0.00525 (inactive) | inactive | -8.24% (inactive)
3 | CSC1=C(C#N)C(c2ccc(C)s2)CC(=O)N1 (stereo not drawn) | 411 | -0.1% (inactive) | 13.9% (inactive) | 63.5% | 0.0106 | 2.55 | -0.606 | 13.2% (inactive) | -0.511 (inactive) | -5e-05 (inactive) | 0.00472 (inactive) | inactive | 24% (inactive)
4 | COC(=O)C(NC(C)=O)(Nc1ccc(Br)cc1)C(=O)OC | 485 | -1.7% (inactive) | -127% (inactive) | 153% | 0.275 | 0.746 | -1.04 | 18.2% (inactive) | -0.537 (inactive) | -1.5e-05 (inactive) | 0.00456 (inactive) | inactive | -10.2% (inactive)
5 | CN1CCN(c2nc(C(N)=O)cc(-c3ccccc3)n2)CC1 | 400 | -6.4% (inactive) | 14% (inactive) | 98.8% | 1.22 | -2.25 | 0.112 | 7.83% (inactive) | -0.498 (inactive) | -3.9e-05 (inactive) | 0.00569 (inactive) | inactive | 18.8% (inactive)
6 | COC(=O)CSC1=C(C#N)C(=O)NC2(CCCCC2)S1 | 573 | -10.7% (inactive) | -35.3% (inactive) | 154% | -0.563 | 0.765 | 0.767 | -11.5% (inactive) | -0.493 (inactive) | -4.7e-05 (inactive) | 0.00592 (inactive) | inactive | -6.72% (inactive)
7 | CC1(C)Cc2c(sc3c2C(=O)N(c2ccccc2)C2=NCCCN23)CO1 | 624 | -12.4% (inactive) | -154% (inactive) | 120% | 1.04 | -0.486 | -1.32 | 18.9% (inactive) | -0.593 (inactive) | -2e-05 (inactive) | 0.00454 (inactive) | inactive | 41.4% (inactive)
8 | CC1CN(c2oc(-c3cccs3)nc2C#N)CC(C)O1 (stereo not drawn) | 437 | -13.6% (inactive) | -188% (inactive) | 178% | -0.465 | 0.306 | 0.34 | 0.671% (inactive) | -0.0506 (inactive) | 4e-07 (inactive) | 0.00683 (inactive) | inactive | 5.74% (inactive)
9 | CCOC(=O)C1=C(CSc2nc3c(cc2C#N)CCC3)OC(N)=C(C#N)C1c1ccccc1 (stereo not drawn) | 514 | -16.1% (inactive) | -90.1% (inactive) | 118% | -0.196 | 0.0665 | -0.283 | -0.674% (inactive) | -0.426 (inactive) | 5.2e-06 (inactive) | 0.00558 (inactive) | inactive | 5.98% (inactive)
10 | Nc1nonc1-c1noc(N2CCOCC2)n1 | 306 | -10.9% (inactive) | -42.1% (inactive) | 106% | 0.592 | 0.125 | 0.227 | -12.3% (inactive) | -0.281 (inactive) | 1e-05 (inactive) | 0.00528 (inactive) | inactive | 17.1% (inactive)
11 | Cc1cc(C)nc(CC(N)=O)n1 | 623 | -3.1% (inactive) | 3.3% (inactive) | 142% | 0.214 | 0.0631 | 0.457 | 6.04% (inactive) | -0.508 (inactive) | -4e-05 (inactive) | 0.0046 (inactive) | inactive | 14.5% (inactive)

Source: PubChem BioAssay
